Values belong to the molecule of their own block, whether it stands above or below them.
Experiments:
MIF [1] = target: T1, MIF (Homo sapiens, UniProt P14174); test: MIF tautomerase activity assay with 4-HPP as substrate; conditions: for LE (ligand efficiency): LE = 1.4(−log IC50)/N; for LLE (lipophilic ligand efficiency): LLE = pIC50 – C log P
T1 sequence (P14174 2-115 limits assumed): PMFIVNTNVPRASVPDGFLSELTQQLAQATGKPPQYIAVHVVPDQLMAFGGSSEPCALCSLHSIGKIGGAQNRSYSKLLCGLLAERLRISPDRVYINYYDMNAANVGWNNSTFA

A549 cells [2] = test: Colony formation; format: cell-based; conditions: 10 days
Procedure, shortened: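 A549 cells seeded at 100 cells/well in RPMI with 10% FBS and 100 U/mL penicillin/streptomycin, then incubated overnight. Exposed to test compound for 10 days; final DMSO 0.2%, with 0.2% DMSO as vehicle control. Fixed with 4% paraformaldehyde (20 min), stained with 0.5% crystal violet (20 min), photographed and image-analysed. A colony is an aggregate of >50 cells.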

MIF–sCD74 interaction = target: T2, MIF–sCD74 interaction (Homo sapiens, UniProt P14174); test: ELISA of MBP–sCD74 binding to coated MIF; conditions: at concentrations up to 50 μM
T2 sequence (P14174 2-115 limits assumed): T1 sequence (P14174 2-115 limits assumed)
Procedure, shortened: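 Recombinant C-terminal His-tagged human MIF (E. coli-expressed, Ni-purified) coated at 250 nM overnight at 4 °C, then blocked with 2% BSA and washed. His/MBP-purified MBP–sCD74 (500 nM) was premixed with test compound (1–100 μM, added in DMSO) for 10 min at RT, then applied to wells for 30 min at RT. Controls: DMSO vehicle and no-sCD74. Detection used rabbit anti-CD74 (1:1000) then goat anti-rabbit HRP (1:1000), each 30 min at RT.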

[3] = system: MIF-induced ERK phosphorylation in A549 cells; test: MIF-induced ERK phosphorylation, Western blot; format: cell-based; conditions: 10 μM, 150 ng/mL MIF
[4] = Fluorescence quantum yield and fluorescence lifetime; format: physicochemical; conditions: relative to 4-MU, excitation 330 nm
[5] = target: bovine serum albumin (BSA) (Bos taurus, UniProt P02769); test: Fluorescence quenching control with BSA; format: binding; conditions: 800 nM BSA, 50 nM fluorophore
A549 cells [6] = test: MTS cell viability assay; format: cell-based; conditions: concentrations below 20 μM, 24 h of treatment
MIF [7] = target: T1, MIF; test: FID assay with 7 as fluorescent indicator; format: binding; conditions: 7 50 nM, MIF 100 nM, PBS pH 7.4; calculated from EC50 by eq 1
MIF [8] = target: T1, MIF; test: FID assay with 6d as fluorescent indicator; format: binding

Chain of bovine serum albumin (BSA) (P02769 25-607): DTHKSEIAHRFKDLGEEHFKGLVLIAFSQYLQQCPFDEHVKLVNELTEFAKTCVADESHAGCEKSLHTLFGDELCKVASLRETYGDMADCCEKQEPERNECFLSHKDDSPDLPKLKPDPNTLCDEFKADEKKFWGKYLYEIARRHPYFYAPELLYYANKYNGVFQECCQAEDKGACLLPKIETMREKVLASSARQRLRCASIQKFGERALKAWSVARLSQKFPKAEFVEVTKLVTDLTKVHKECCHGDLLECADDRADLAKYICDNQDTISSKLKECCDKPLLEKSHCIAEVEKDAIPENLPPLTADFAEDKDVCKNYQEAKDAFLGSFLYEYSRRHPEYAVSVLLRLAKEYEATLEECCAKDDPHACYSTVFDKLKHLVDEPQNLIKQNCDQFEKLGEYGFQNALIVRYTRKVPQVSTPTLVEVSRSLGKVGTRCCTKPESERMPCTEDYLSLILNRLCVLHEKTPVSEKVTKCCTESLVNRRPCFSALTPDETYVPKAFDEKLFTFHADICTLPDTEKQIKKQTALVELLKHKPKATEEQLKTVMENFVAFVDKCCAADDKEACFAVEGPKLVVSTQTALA

Molecule: O=C(O)c1ccc(-c2ccc(-c3cc4ccc(O)cc4oc3=O)cc2)cc1 [Compound 7, 4′-(7-Hydroxy-2-oxo-2H-chromen-3-yl)-[1,1′-biphenyl]-4-carboxylic Acid]
MIF-induced ERK phosphorylation [3]: attenuated MIF-induced ERK phosphorylation
IC50 (MIF [1]): 71 ± 3 nM
LE (ligand efficiency) (MIF [1]): 0.37
LLE (lipophilic ligand efficiency) (MIF [1]): 5.80
mode of inhibition (enzyme kinetics) (MIF [1]; Lineweaver–Burk plot vs 4-HPP): binds in competition with 4-HPP
increased potency compared to precursor 6l (MIF [1]; vs 6l): 10 fold
fluorescence quantum yield [4]: 0.32
colony formation (A549 cells [2]; 2.5 μM): significantly lower numbers of colonies
colony formation (A549 cells [2]; 10 μM): significantly lower numbers of colonies
fluorescence quenching by BSA [5]: no fluorescence quenching
cell viability (A549 cells [6]): did not inhibit cell viability

Molecule: 4-(4-(isoquinolin-3-yl)-1H-1,2,3-triazol-1-yl)phenol [Compound 10, reference compound]
Ki (MIF [1]; 4-HPP conversion assay, Ki = IC50/(1 + 0.5/Km)): 440 ± 30 nM
Kd (MIF [7]): 470 ± 80 nM

Molecule: O=c1oc2cc(O)ccc2cc1-c1ccccc1 [Compound 6a, 7-Hydroxy-3-phenyl-2H-chromen-2-one]
enhanced potency compared to inhibitor 2 (MIF [1]; Ki ratio vs 2): 10 fold

Molecule: COc1ccc(-c2cc3ccc(O)cc3oc2=O)cc1 [Compound 6d, 7-Hydroxy-3-(4-methoxyphenyl)-2H-chromen-2-one]
fluorescence quantum yield [4]: 0.25

Molecule: COc1ccc(N2Cc3ccc(O)cc3OC2=O)cc1OC [Compound 8, 3-(3,4-Dimethoxyphenyl)-7-hydroxy-3,4-dihydro-2H-benzo[e][1,3]oxazin-2-one, reference compound]
LE (ligand efficiency) (MIF [1]): 0.43
LLE (lipophilic ligand efficiency) (MIF [1]): 4.85
inhibition of MIF–sCD74 binding (MIF–sCD74 interaction): did not demonstrate inhibition
EC50 (MIF [8]): 386 ± 44 nM

The next lines start with results.

LE (ligand efficiency) (MIF [1]): 0.30
LLE (lipophilic ligand efficiency) (MIF [1]): 2.05
Molecule: O=C(NCc1cn(-c2ccc(O)c(F)c2)nn1)c1cc2cc(Cl)ccc2[nH]1 [Compound 13, 5-chloro-N-((1-(3-fluoro-4-hydroxyphenyl)-1H-1,2,3-triazol-4-yl)methyl)-1H-indole-2-carboxamide, reference compound]
colony formation (A549 cells [2]; 10 μM): inhibited colony formation

inhibition of MIF–sCD74 binding (MIF–sCD74 interaction): did not demonstrate inhibition
Molecule: COC(=O)CC1CC(c2ccc(O)cc2)=NO1 (stereo not drawn) [ISO-1, methyl 2-(3-(4-hydroxyphenyl)-4,5-dihydroisoxazol-5-yl)acetate, reference compound]
colony formation (A549 cells [2]; 100 μM): inhibited colony formation
